Source: paper PMC12502093 (RSC Advances, 2025)
In brackets after ≈: the same amount, converted by molar mass.

Assays:
S. aureus ATCC 25923 = assay: Agar well diffusion test; assay type: cell-based; details: AWDT; for Zone of inhibition, inhibition scale: S. aureus ATCC 25923; for Zone of inhibition: S. aureus ATCC 25923, average of triplicate
Summary of the method: (§1)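 Agar well diffusion. Test compounds were placed in wells on agar inoculated with the reference strain or isolate. After incubation, inhibition zone diameters were measured in mm with a caliper. Runs were in triplicate and the zone averaged. Scale: 0 = no inhibition; 0–6 mm (−); 7–11 mm (+); 12–14 mm (++); 15–17 mm (+++).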

E. coli O157 ATCC 700728 [1] = assay: Agar well diffusion test; assay type: cell-based; details: AWDT; for Zone of inhibition, inhibition scale: E. coli O157 ATCC 700728; for Zone of inhibition: E. coli O157 ATCC 700728, average of triplicate
Summary of the method: as §1

C. albicans ATCC 10231 [2] = assay: Agar well diffusion test; assay type: cell-based; details: AWDT; for Zone of inhibition, inhibition scale: C. albicans ATCC 10231; for Zone of inhibition: C. albicans ATCC 10231, average of triplicate
A. flavus isolate = assay: Agar well diffusion test; assay type: cell-based; details: AWDT; for Zone of inhibition: average of triplicate
Summary of the method: as §1

C. albicans ATCC 10231 [3] = assay: Minimum inhibitory concentration, C. albicans; assay type: cell-based; details: Candida albicans, ATCC10231, read-out: MIC (mg mL^−1)
Summary of the method: (§2)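 MIC was determined by a previously reported method for compounds selected from the well-diffusion screen and is expressed in mg mL−1. […] For C. albicans, 100 μL of negative cells went onto potato dextrose agar at 25 °C/72 h.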

MCF7 cells = assay: Neutral red uptake cytotoxicity assay, MCF7; assay type: cell-based, human; details: for IC50: Homo sapiens, MCF7, 48 h, read-out: IC50 (μM) MCF7; for (SI) MCF7, selectivity index: SI = IC50 MDCK cell/IC50 MCF7 cell
Summary of the method: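 Neutral red uptake. Log-phase cells were grown in DMEM with 10% FBS at 37 °C, 5% CO2, at 10^4 cells/well. They were exposed 48 h to 12.5, 25, 50 and 100 μM test compound (DMSO final <0.2%), then given neutral red medium for 2 h and washed with DPBS. Dye was extracted with 1% acetic acid/50% ethanol and read at 450/630 nm. IC50 came from log concentration versus intensity, three runs averaged. SI = MDCK IC50 / MCF7 IC50.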

IL6 = assay: qRT-PCR gene expression in MCF7 cells: IL6; assay type: cell-based, human; details: compound at IC50, 48 h, relative to β-Actin, vs control
Summary of the method: (§3)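 MCF7 cells (3 × 10^4 per well) were treated 48 h with test compound. Total RNA was column-extracted and reverse-transcribed to first-strand cDNA. SYBR Green qPCR ran 95 °C 10 min, then 40 cycles of 95 °C 15 s, 60 °C 30 s, 72 °C 30 s. Expression was normalised to β-Actin by 2−ΔΔCT relative to untreated control. Data are mean ± SEM; Student's t-test, P < 0.05.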

JAK2 = assay: qRT-PCR gene expression in MCF7 cells: JAK2; assay type: cell-based, human; details: compound at IC50, 48 h, relative to β-Actin, vs control
Summary of the method: as §3

STAT3 [4] = assay: qRT-PCR gene expression in MCF7 cells: STAT3; assay type: cell-based, human; details: compound at IC50, 48 h, relative to β-Actin, vs control
Summary of the method: as §3

BCL2 = assay: qRT-PCR gene expression in MCF7 cells: BCL2; assay type: cell-based, human; details: compound at IC50, 48 h, relative to β-Actin, vs control
Summary of the method: as §3

BAX = assay: qRT-PCR gene expression in MCF7 cells: BAX; assay type: cell-based, human; details: compound at IC50, 48 h, relative to β-Actin, vs control
Summary of the method: as §3

Cyclin D1 = assay: qRT-PCR gene expression in MCF7 cells: Cyclin D1; assay type: cell-based, human; details: compound at IC50, 48 h, relative to β-Actin, vs control
Summary of the method: as §3

c-MYC = assay: qRT-PCR gene expression in MCF7 cells: c-MYC; assay type: cell-based, human; details: compound at IC50, 48 h, relative to β-Actin, vs control
Summary of the method: as §3

E. coli O157 ATCC 700728 [5] = assay: Minimum inhibitory concentration, E. coli; assay type: cell-based; details: Escherichia coli, ATCC700728, read-out: MIC (mg mL^−1)
Summary of the method: as §2

STAT3 [6] = target: STAT3 (Homo sapiens, UniProt P40763); assay: STAT3 tyrosine phosphorylation inhibition; assay type: biochemical; details: for IC50: STAT3 phosphorylation IC50 (μM) (mean ± SD), ELISA, eight dilutions 100-0.03 μM
Sequence of STAT3 (Homo sapiens, UniProt P40763) (P40763 whole entry): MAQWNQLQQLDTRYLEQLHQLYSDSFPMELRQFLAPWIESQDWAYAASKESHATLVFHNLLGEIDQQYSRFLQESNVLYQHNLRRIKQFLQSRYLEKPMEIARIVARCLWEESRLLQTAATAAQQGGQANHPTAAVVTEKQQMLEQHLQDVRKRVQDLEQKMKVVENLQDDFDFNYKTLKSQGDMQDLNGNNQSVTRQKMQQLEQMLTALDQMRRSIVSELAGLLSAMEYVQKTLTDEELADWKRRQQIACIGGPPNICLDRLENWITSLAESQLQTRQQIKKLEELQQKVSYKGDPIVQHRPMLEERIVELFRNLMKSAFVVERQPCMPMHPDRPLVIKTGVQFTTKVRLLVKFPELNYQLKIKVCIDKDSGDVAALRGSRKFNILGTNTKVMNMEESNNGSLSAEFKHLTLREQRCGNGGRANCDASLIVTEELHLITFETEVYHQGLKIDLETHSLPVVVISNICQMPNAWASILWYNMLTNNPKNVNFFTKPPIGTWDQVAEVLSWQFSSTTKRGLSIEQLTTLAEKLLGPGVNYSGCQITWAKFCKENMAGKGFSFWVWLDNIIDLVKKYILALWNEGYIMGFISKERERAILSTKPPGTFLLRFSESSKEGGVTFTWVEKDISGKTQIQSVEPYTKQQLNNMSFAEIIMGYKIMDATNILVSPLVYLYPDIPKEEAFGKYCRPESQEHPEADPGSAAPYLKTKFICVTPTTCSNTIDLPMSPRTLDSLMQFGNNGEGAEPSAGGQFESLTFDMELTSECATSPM

E. coli DNA gyrase [7] = target: T1, E. coli DNA gyrase (Escherichia coli, UniProt P0AES6); assay: E. coli DNA gyrase supercoiling assay; assay type: biochemical
Summary of the method: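 Commercial kit assay of E. coli DNA gyrase supercoiling. Relaxed plasmid DNA is the substrate, and relaxed and supercoiled forms are separated by agarose gel electrophoresis. Test compounds were dissolved in DMSO and added at different concentrations to derive IC50.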

E. coli DNA gyrase [8] = target: T1, E. coli DNA gyrase; assay: E. coli DNA gyrase ATPase assay; assay type: biochemical
E. coli topoisomerase IV [9] = target: T2, E. coli topoisomerase IV (Escherichia coli, UniProt P20083); assay: E. coli topoisomerase IV cleavage assay; assay type: biochemical
T2 sequence (P20083 whole entry): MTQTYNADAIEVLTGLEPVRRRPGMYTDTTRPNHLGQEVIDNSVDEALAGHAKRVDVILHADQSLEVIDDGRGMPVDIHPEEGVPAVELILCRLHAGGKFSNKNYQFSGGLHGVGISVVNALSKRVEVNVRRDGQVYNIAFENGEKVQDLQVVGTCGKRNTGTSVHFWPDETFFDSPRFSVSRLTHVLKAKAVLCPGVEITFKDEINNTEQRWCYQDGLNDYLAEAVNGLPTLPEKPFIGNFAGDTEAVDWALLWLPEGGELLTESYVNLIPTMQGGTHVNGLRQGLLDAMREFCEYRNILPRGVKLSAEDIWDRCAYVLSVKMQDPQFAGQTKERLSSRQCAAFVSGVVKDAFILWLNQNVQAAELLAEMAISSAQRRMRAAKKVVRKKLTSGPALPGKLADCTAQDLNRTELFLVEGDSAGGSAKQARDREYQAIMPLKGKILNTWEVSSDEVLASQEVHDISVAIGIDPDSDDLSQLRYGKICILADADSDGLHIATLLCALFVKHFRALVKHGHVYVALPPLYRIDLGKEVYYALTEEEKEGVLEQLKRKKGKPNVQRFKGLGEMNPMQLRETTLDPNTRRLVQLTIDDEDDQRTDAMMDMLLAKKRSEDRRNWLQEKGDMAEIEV
T2 sequence (P0AFI2 whole entry partner): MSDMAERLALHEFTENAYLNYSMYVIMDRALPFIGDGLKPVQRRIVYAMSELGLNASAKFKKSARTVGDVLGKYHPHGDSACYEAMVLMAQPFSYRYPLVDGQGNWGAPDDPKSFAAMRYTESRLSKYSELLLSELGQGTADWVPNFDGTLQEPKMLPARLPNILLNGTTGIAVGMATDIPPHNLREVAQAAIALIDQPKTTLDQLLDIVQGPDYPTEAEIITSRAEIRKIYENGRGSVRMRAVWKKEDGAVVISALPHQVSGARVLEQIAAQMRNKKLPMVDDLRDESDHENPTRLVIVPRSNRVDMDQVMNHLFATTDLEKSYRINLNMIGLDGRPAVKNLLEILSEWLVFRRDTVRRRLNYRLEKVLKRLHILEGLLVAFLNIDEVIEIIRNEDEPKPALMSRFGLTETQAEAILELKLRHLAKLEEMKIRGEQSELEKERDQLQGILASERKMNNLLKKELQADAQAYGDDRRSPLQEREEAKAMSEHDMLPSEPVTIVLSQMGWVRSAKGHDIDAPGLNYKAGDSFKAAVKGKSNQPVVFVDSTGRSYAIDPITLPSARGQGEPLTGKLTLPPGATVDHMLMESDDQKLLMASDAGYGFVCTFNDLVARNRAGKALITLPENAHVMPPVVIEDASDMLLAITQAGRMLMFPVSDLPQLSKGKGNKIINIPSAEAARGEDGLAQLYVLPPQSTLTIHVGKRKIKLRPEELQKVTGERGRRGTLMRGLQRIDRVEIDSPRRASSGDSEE

E. coli topoisomerase IV [10] = target: T2, E. coli topoisomerase IV; assay: E. coli topoisomerase IV ATPase assay; assay type: biochemical

Row | Compound | Zone of inhibition, inhibition scale (S. aureus ATCC 25923) | Zone of inhibition (S. aureus ATCC 25923) | Zone of inhibition (E. coli O157 ATCC 700728 [1]) | Zone of inhibition, inhibition scale (C. albicans ATCC 10231 [2]) | Zone of inhibition (C. albicans ATCC 10231 [2]) | Zone of inhibition, inhibition scale (A. flavus isolate) | Zone of inhibition (A. flavus isolate) | MIC (C. albicans ATCC 10231 [3]) | IC50 (MCF7 cells) | (SI) MCF7, selectivity index (MCF7 cells) | IL6 gene expression level (IL6) | JAK2 gene expression level (JAK2) | STAT3 gene expression level (STAT3 [4]) | BCL2 gene expression level (BCL2) | c-MYC gene expression level (c-MYC) | also measured
1 | CC(=O)c1ccc2cc(S(=O)(=O)Nc3ccccc3Cl)ccc2c1 [Compound 5c, 6-Acetyl-N-(2-chlorophenyl)naphthalene-2-sulfonamide] | − (0–6 mm (−)) | 0 mm | 12 mm | +++ (15–17 mm (+++)) | 16 mm | − (0–6 mm (−)) | 0 mm | 20000 µg/mL (≈ 55.6 mM) |  |  |  |  |  |  |  | Zone of inhibition, inhibition scale (E. coli O157 ATCC 700728 [1]): ++ (12–14 mm (++))
2 | CC(=O)c1ccc2cc(S(=O)(=O)Nc3ccccc3C)ccc2c1 [Compound 5f, 6-Acetyl-N-(o-tolyl)naphthalene-2-sulfonamide] | − (0–6 mm (−)) | 0 mm | 11 mm | + (7–11 mm (+)) | 12 mm | − (0–6 mm (−)) | 0 mm |  |  |  |  |  |  |  |  | 
3 | CC(=O)c1ccc2cc(S(=O)(=O)Nc3ccc(F)cc3)ccc2c1 [Compound 5b, 6-Acetyl-N-(4-fluorophenyl)naphthalene-2-sulfonamide] | − (0–6 mm (−)) | 0 mm | 15 mm | +++ (15–17 mm (+++)) | 15 mm | − (0–6 mm (−)) | 0 mm | 10000 µg/mL (≈ 29.1 mM) | 40.1 µM | 2.33 | significant decrease | significant decrease | significant decrease | significant decrease | significant decrease | BAX gene expression level (BAX): significant increase; Cyclin D1 gene expression level (Cyclin D1): significant decrease; MIC (E. coli O157 ATCC 700728 [5]): 10000 µg/mL (≈ 29.1 mM); IC50 (STAT3 [6]): 3.59 ± 0.7 µM; Potency as STAT3 inhibitor relative to lead compound I (STAT3 [6]; higher potency than compound I): approximately 2 fold; IC50 (E. coli DNA gyrase [7]): 20.6 µM; IC50 (E. coli DNA gyrase [8]): 3.58 µM; IC50 (E. coli topoisomerase IV [9]): 15.4 µM; Potency relative to norfloxacin, topoisomerase IV cleavage assay (E. coli topoisomerase IV [9]; E. coli, more potent than norfloxacin): 1.5 fold; IC50 (E. coli topoisomerase IV [10]): 3.49 µM
4 | COc1cccc2c1C(=O)c1c(O)c3c(c(O)c1C2=O)C[C@@](O)(C(=O)CO)C[C@@H]3O[C@H]1C[C@H](N)[C@H](O)[C@H](C)O1 [Doxorubicin, reference compound] |  |  |  |  |  |  |  |  | 22.8 µM | 3.07 | significantly decreasing | significantly decreasing | significantly decreasing | significantly decreasing | significantly decreasing | BAX gene expression level (BAX): significantly raised; Cyclin D1 gene expression level (Cyclin D1): significantly decreasing
5 | CCn1cc(C(=O)O)c(=O)c2cc(F)c(N3CCNCC3)cc21 [Nor, norfloxacin, reference compound] |  |  |  |  |  |  |  |  |  |  |  |  |  |  |  | IC50 (E. coli DNA gyrase [7]): 11.1 µM; IC50 (E. coli topoisomerase IV [9]): 25.8 µM
6 | CC(=O)c1ccc2cc(S(=O)(=O)Nc3cccc(Cl)c3)ccc2c1 [Compound 5d, 6-Acetyl-N-(3-chlorophenyl)naphthalene-2-sulfonamide] | − (0–6 mm (−)) | 0 mm | 10 mm | + (7–11 mm (+)) | 15 mm | − (0–6 mm (−)) | 0 mm | 10000 µg/mL (≈ 27.8 mM) |  |  |  |  |  |  |  | 
7 | CC(=O)c1ccc2cc(S(=O)(=O)Nc3cccnc3)ccc2c1 [Compound 5j, 6-Acetyl-N-(pyridin-3-yl)naphthalene-2-sulfonamide] | − (0–6 mm (−)) | 0 mm | 16 mm | +++ (15–17 mm (+++)) | 16 mm | + (7–11 mm (+)) | 7 mm | 10000 µg/mL (≈ 30.6 mM) |  |  |  |  |  |  |  | MIC (E. coli O157 ATCC 700728 [5]): 20000 µg/mL (≈ 61.3 mM)
8 | COc1ccc(NS(=O)(=O)c2ccc3cc(C(C)=O)ccc3c2)cc1 [Compound 5g, 6-Acetyl-N-(4-methoxyphenyl)naphthalene-2-sulfonamide] | − (0–6 mm (−)) | 0 mm | 12 mm | + (7–11 mm (+)) | 10 mm | − (0–6 mm (−)) | 0 mm |  |  |  |  |  |  |  |  | Zone of inhibition, inhibition scale (E. coli O157 ATCC 700728 [1]): ++ (12–14 mm (++))
9 | CC(=O)c1ccc2cc(S(=O)(=O)Nc3ccccc3)ccc2c1 [Compound 5a, 6-Acetyl-N-phenylnaphthalene-2-sulfonamide] | − (0–6 mm (−)) | 0 mm |  | ++ (12–14 mm (++)) | 12 mm | − (0–6 mm (−)) | 0 mm |  | 42.1 µM | 2.15 | significantly decreased | significantly decreased | significantly decreased | significantly decreased | significantly decreased | IC50 (STAT3 [6]): 7.87 ± 0.74 µM
10 | CC(=O)c1ccc2cc(S(=O)(=O)NCc3ccccc3)ccc2c1 [Compound 5h, 6-Acetyl-N-benzylnaphthalene-2-sulfonamide] | ++ (12–14 mm (++)) | 14 mm | 10 mm | + (7–11 mm (+)) | 7 mm | + (7–11 mm (+)) | 10 mm |  |  |  |  |  |  |  |  | 
11 | CC(=O)c1ccc2cc(S(=O)(=O)Nc3ccccn3)ccc2c1 [Compound 5i, 6-Acetyl-N-(pyridin-2-yl)naphthalene-2-sulfonamide] | − (0–6 mm (−)) | 0 mm | 11 mm | + (7–11 mm (+)) | 14 mm | − (0–6 mm (−)) | 0 mm | 40000 µg/mL (≈ 123 mM) | 41.6 µM | 2.13 | significant decrease | significant decrease | significant decrease | significant decrease | significant decrease | BAX gene expression level (BAX): significant increase; Cyclin D1 gene expression level (Cyclin D1): significant decrease; IC50 (STAT3 [6]): 8.58 ± 0.9 µM
